Sampled rows, rich in hits. Any-hit rate of the full collection: about 2.3%.
TRPC6 inh – mouse TRPC6 channel inhibition; B-score at 10 µM; Q61143; HEK293-TRPC6, membrane potential dye, ACh-evoked depolarization; active compounds read low; AID 2553; 1.1% of 310,000 active;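 active means B-score under library mean minus 3 SD, initial fluorescence not abnormally high, positive integrated signal ratio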;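 further: B-score derived from integrated fluorescence ratio over the kinetic read; more negative B-score means stronger inhibition of depolarization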
TRPC4 PAM – allosteric potentiators of mouse TRPC4 channel; Q9QUQ5; HEK293 TRPC4beta/mu-opioid, DAMGO EC20, Fluo-4 Ca2+ flux; active compounds read high; B-score at 10 µM; 0.42% of 310,000 active; AID 2227;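 active means B-score of calcium response area above 5 SD of library B-scores, with initial fluorescence ratio within 5 SD of library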
TRPC4 inh – TRPC4 (mouse) channel inhibition | B-score at 10 µM | Q9QUQ5 | HEK293 TRPC4beta/mu-opioid, DAMGO-evoked Fluo4 calcium flux; active compounds read low | 0.39% of 300,000 active;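 active means B-score over 3 SD under the library average, no early fluorescence shift, positive overall ratio signal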
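material = TRPC4beta/mu-opioid receptor HEK293 cell line | probe or stimulus = sequential submaximal and maximal DAMGO stimulation | compound dosing = one concentration per compound | measured by = Fluo4 Ca2+ flux fluorescence | evaluation = integrated fluorescence ratio relative to baseline, converted to per-well B score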
TRPC4 agonist – TRPC4 (mouse) channel activation | Q9QUQ5 | HEK293 TRPC4beta/mu-opioid, Fluo4 calcium fluorescence; active compounds read high | B-score at 10 µM | 0.49% of 310,000 active;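 active means B-score above 5 SD of library B-scores, and initial fluorescence ratio not above library mean plus 5 SD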;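 further: positive B-score marks a calcium rise read as TRPC4 activation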
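Assay system: HEK293 cells stably co-expressing mouse TRPC4beta and mu-opioid receptor / Timing: Fluo4 dye loading 45 min at room temperature, 110 s recording / Signal: Fluo4 calcium-sensitive dye fluorescence, kinetic, 1 Hz baseline / Read-out: integrated baseline-normalised fluorescence ratio, converted to per-well B score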
TRPC6 act – activates the mouse TRPC6 cation channel; Q61143; HEK293-TRPC6 membrane potential dye fluorescence; active compounds read high; 0.13% of 310,000 active; B-score at 10 µM; AID 2550;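 active means B-score of the integrated fluorescence ratio above library mean plus 3 SD, and starting fluorescence ratio within library mean plus 5 SD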;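 further: higher score means more depolarization so channel activation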
TRPC4 sel inh 2 – second selectivity test of TRPC6 inhibitors: effect on mouse TRPC4; shares compounds with TRPC6 inh; inhibition, % at 10 µM; AID 2776; 42% of 920 active; HEK293 TRPC4/MOR, membrane potential dye fluorescence; channel activated by saturating DAMGO dose;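 active means compounds whose fluorescence signal differed from control wells by over 3 SD, either direction, in both duplicate plates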
TRPC4 spec – mouse TRPC4 off-target activity of TRPC6 inhibitors; shares compounds with TRPC6 inh; HEK293 TRPC4/mu-opioid, membrane potential fluorescence; activity change, negative = inhibition, % at 10 µM; 61% of 920 active; AID 2777;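 active means rise or fall in signal beyond 3 SD of buffer-only wells in both replicate plates, either sign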;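 further: integrated kinetic ratio of fluorescence range over baseline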
HEK293 MPD ctr 2-1 – parental HEK293 nonspecific activity of TRPC6 inhibitors, second screen. shares compounds with TRPC6 inh. parental HEK293 membrane potential dye fluorescence; maximal acetylcholine challenge after compound addition. signal change vs control, % at 10 µM. 31% of 920 active;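 active means membrane potential signal moving either way by over 3 SD of the maximum-effect control, in both duplicate plates, meaning non-specific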
HEK293 MPD ctr-1 – parental HEK293 nonspecific activity of TRPC6 inhibitors | shares compounds with TRPC6 inh | parental HEK293 membrane potential dye fluorescence | membrane potential signal change, % at 10 µM | 60% of 920 active;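 active means membrane potential signal shifting up or down by more than 3 SD of buffer-only wells, on both duplicate plates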
HEK293 MPD ctr-2 – checks TRPC6 modulator effects in parental HEK293 cells. shares compounds with TRPC6 inh. membrane potential dye fluorescence. membrane potential signal change, % at 10 µM. 51% of 2,400 active. AID 488924;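 active means membrane potential signal moves up or down beyond 5 SD from buffer-only wells, on both duplicate plates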
HEK293 MPD ctr 2-2 – parental HEK293 nonspecific activity of TRPC6 modulators, second screen; membrane potential dye fluorescence; after compound, maximal acetylcholine stimulation; shares compounds with TRPC6 inh; 14% of 2,400 active; inhibition, % at 10 µM;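 active means membrane potential signal drops by more than 5 SD from the mean control signal, in both duplicate plates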
TRPC4 ctr mod – selectivity of TRPC6 modulators against mouse TRPC4. shares compounds with TRPC6 inh. HEK293 TRPC4/mu-opioid, membrane potential fluorescence. percent change from control (negative = decrease, positive = increase), % at 10 µM. 69% of 2,400 active;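 active means membrane potential signal moved up or down beyond 5 SD of buffer control wells, in both duplicate plates, actives on both sides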
TRPC4 ctr inh 2 – second selectivity test of TRPC6 modulators against mouse TRPC4 | shares compounds with TRPC6 inh | 55% of 2,400 active | HEK293 TRPC4/mu-opioid, membrane potential dye fluorescence; stimulated with maximal-effect DAMGO | inhibition, % at 10 µM;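 active means drop in membrane potential signal beyond 5 SD of the control wells in both duplicate plates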;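 further: TRPC4 counter screen for TRPC6 hits run under conditions tuned for TRPC6 not TRPC4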
TRPC6 block conf – confirmation of mouse TRPC6 inhibitors; shares compounds with TRPC6 inh; HEK293-TRPC6, membrane potential dye, ACh-evoked depolarization; inhibition, % at 10 µM; 43% of 3,300 active; AID 488960;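 active means fluorescence ratio falls more than 5 SD below the full-stimulation control mean, in both duplicate runs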;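 further: integrated fluorescence ratio of peak minus minimum over baseline after agonist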
TRPC6 act conf – mouse TRPC6 activator confirmation | activation, % at 10 µM | HEK293-TRPC6 membrane potential dye fluorescence, FDSS | shares compounds with TRPC6 inh | 11% of 2,800 active;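 active means ratio signal rise beyond 5 SD above unstimulated control wells' mean, seen in both duplicate runs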
Each line names hits and unclear results; the compound was inactive in the other large screens (follow-up assays come after a bar, where shown).

Cc1cccc2c(=O)cc(C)n(CC(=O)N3CCOCC3)c12	none
NCCc1ccc(O)c(O)c1	TRPC6 inh -5.3 | HEK293 MPD ctr-2 inactive | HEK293 MPD ctr 2-2 inactive | TRPC4 ctr mod inactive | TRPC4 ctr inh 2 inactive | TRPC6 block conf inactive | TRPC6 act conf inactive
CN1CCCC(C#CC(O)(c2ccccc2)c2ccccc2)C1 (centres undefined)	TRPC6 inh -8.8 | TRPC4 sel inh 2 inactive | TRPC4 spec inactive | HEK293 MPD ctr 2-1 inactive | HEK293 MPD ctr-1 inactive | TRPC6 block conf inactive | TRPC6 act conf inactive
Cc1ccc(S(=O)(=O)/N=C2/NC(=O)/C(=C\c3cc(Br)cc(Br)c3O)S2)cc1	TRPC4 PAM 34, TRPC4 agonist 64, TRPC6 act 71.3 | HEK293 MPD ctr-2 active | HEK293 MPD ctr 2-2 inactive | TRPC4 ctr mod 197.5% | TRPC4 ctr inh 2 inactive | TRPC6 block conf inactive | TRPC6 act conf 401.5%
CC(=O)c1ccc(N2CCN(C(=O)c3c(-c4ccccc4Cl)noc3C)CC2)cc1	none
COC(=O)C1=C(C)N(c2cc(C)cc(C)c2)/C(=C/c2ccc(O)cc2)C1=O	TRPC6 inh -7.68 | HEK293 MPD ctr-2 inactive | HEK293 MPD ctr 2-2 inactive | TRPC4 ctr mod -16.0% | TRPC4 ctr inh 2 67.0% | TRPC6 block conf inactive | TRPC6 act conf inactive
Cc1ccc(-c2nc(NCc3cccnc3)c3ccccc3n2)cc1	none
COc1ccc(OCC(=O)NC2CCCN(Cc3ccc(Cl)cc3)C2)cc1 (centres undefined)	TRPC6 inh -6.2, TRPC4 PAM 15 | HEK293 MPD ctr-2 116% | HEK293 MPD ctr 2-2 inactive | TRPC4 ctr mod 24% | TRPC4 ctr inh 2 inactive | TRPC6 block conf 50%
Brc1ccc(CNc2nc3ccccc3n2CCN2CCCCC2)cc1	TRPC6 inh -5.2 | HEK293 MPD ctr-2 inactive | HEK293 MPD ctr 2-2 inactive | TRPC4 ctr mod 15% | TRPC4 ctr inh 2 89% | TRPC6 block conf 38% | TRPC6 act conf inactive
COCCNc1c(-c2cc3ccc(C)c(C)c3[nH]c2=O)nc2ccccn12	TRPC6 inh -5.08 | HEK293 MPD ctr-2 inactive | HEK293 MPD ctr 2-2 inactive | TRPC4 ctr mod inactive | TRPC4 ctr inh 2 inactive | TRPC6 block conf inactive | TRPC6 act conf inactive
CC(=O)c1ccc(NC(=O)Nc2cccnc2)cc1	none
COc1ccc(OC)c(N/C(N)=N/c2nc(C)cc(C)n2)c1	none
CN(C)CCCNc1cc(-c2ccccc2)nc2cc(-c3cccc(F)c3)nn12	TRPC6 inh -5.1 | HEK293 MPD ctr-2 inactive | HEK293 MPD ctr 2-2 inactive | TRPC4 ctr mod -11% | TRPC4 ctr inh 2 50% | TRPC6 block conf 46% | TRPC6 act conf inactive
CCN(CC)S(=O)(=O)N1CCC(C(=O)NCc2ccc(C)cc2)CC1	none
O=C(C1CC(=O)N(C2CCCCC2)C1)N1CCN(c2cccc(C(F)(F)F)c2)CC1 (centres undefined)	none
COc1ccc(C(=O)NCC(c2ccc3c(c2)OCO3)N2CCN(c3ccc(OC)cc3)CC2)cc1 (centres undefined)	none
COc1ccc2cc3cc(C(=O)NCCN4CCc5ccccc5C4)oc3nc2c1	none
CC1=NN(C(=O)c2ccc(Cn3ccc([N+](=O)[O-])n3)cc2)C(O)(C(F)(F)F)C1 (centres undefined)	none
CCOc1ccc(NC(=O)COc2cccc3c2CCN(Cc2cccnc2)C3=O)cc1	none
O=S(=O)(NCCNc1ncc(C(F)(F)F)cc1Cl)C(F)(F)F	TRPC6 inh -5.3 | HEK293 MPD ctr-2 inactive | HEK293 MPD ctr 2-2 inactive | TRPC4 ctr mod 14% | TRPC4 ctr inh 2 32% | TRPC6 block conf 50% | TRPC6 act conf inactive
CCOC(=O)N1CCc2c(sc(NC(=O)CN3CCN(C)CC3)c2C(=O)Nc2ccccc2)C1	TRPC6 inh -5.3 | HEK293 MPD ctr-2 -83% | HEK293 MPD ctr 2-2 inactive | TRPC4 ctr mod -24% | TRPC4 ctr inh 2 46% | TRPC6 block conf inactive | TRPC6 act conf inactive
Cc1cccc(C(=O)NN2C(=O)C3C(c4ccccc4)C=CC(c4ccccc4)C3C2=O)c1 (centres undefined)	TRPC6 inh -5 | HEK293 MPD ctr-2 inactive | HEK293 MPD ctr 2-2 inactive | TRPC4 ctr mod inactive | TRPC4 ctr inh 2 inactive | TRPC6 block conf inactive | TRPC6 act conf inactive
Cc1cc(SCc2cccc([N+](=O)[O-])c2)nc(=O)[nH]1	none
CC(Nc1nc(N2CCN(S(C)(=O)=O)CC2)nc2ccccc12)c1ccccc1 (centres undefined)	TRPC6 inh -6 | HEK293 MPD ctr-2 -158% | HEK293 MPD ctr 2-2 inactive | TRPC4 ctr mod -26% | TRPC4 ctr inh 2 52% | TRPC6 block conf inactive | TRPC6 act conf inactive
CCOC(=O)Cn1c(C)cc(=O)c2cccc(C)c21	TRPC6 inh -7.7 | HEK293 MPD ctr-2 -270% | HEK293 MPD ctr 2-2 inactive | TRPC4 ctr mod -44% | TRPC4 ctr inh 2 40% | TRPC6 block conf inactive | TRPC6 act conf inactive
CCCCCNc1nc(N2CCCC2)c2c(c1C#N)CCN(C)C2	TRPC6 inh -6.6 | TRPC4 sel inh 2 41% | TRPC4 spec -22% | HEK293 MPD ctr 2-1 inactive | HEK293 MPD ctr-1 -272% | TRPC6 block conf 71% | TRPC6 act conf inactive
CN(C)c1cc[n+](Cc2c(Cl)cccc2Cl)cc1	none
CCN(CC)CCSc1nnc2c3cc(F)ccc3n(Cc3ccccc3)c2n1	TRPC6 inh -5.9 | HEK293 MPD ctr-2 -78% | HEK293 MPD ctr 2-2 inactive | TRPC4 ctr mod inactive | TRPC4 ctr inh 2 78% | TRPC6 block conf inactive | TRPC6 act conf inactive

Screening data as filed in PubChem.
